Experiments:
[1] = test system: Nucleic Acid; assay: Thermal denaturation of calf-thymus DNA was evaluated; type: functional; conditions: Bos taurus
Method in brief: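 Calf thymus DNA (% GC 42) at 2 × 10^-4 M in 0.1 SSC (0.15 M NaCl/0.015 M sodium citrate, pH 7.0). Six curves at P/DNA = 0, 0.2, 0.4, 0.6, 0.8 and 1. A260 followed from 20 to 95 °C at 1 °C/min in a 10-mm cell. Tm = midpoint of the hyperchromic transition.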

[2] = Therapeutic effect against P388 leukemia in mice on days 1, 5 and 9 after administration of 10 mg/kg dose expressed as median survival time of treated and control mice (in vivo); type: organism-based; parameters: dose 10 mg/kg; conditions: mouse
Method in brief: (§1)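 DBA2 mice implanted ip with 10^6 P388 cells on D0; drug given ip on D1, D5, D9. Groups of 7 treated mice, 10 untreated controls. Mice weighed daily; study ended D45. T/C (%) = median survival time of treated over control group.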

[3] = Therapeutic effect against P388 leukemia in mice on days 1, 5 and 9 after administration of 5 mg/kg dose expressed as median survival time of treated and control mice (in vivo); type: organism-based; parameters: dose 5 mg/kg; conditions: mouse; method in brief: as §1
[4] = Therapeutic effect against P388 leukemia in mice on days 1, 5 and 9 after administration of 25 mg/kg dose expressed as median survival time of treated and control mice (in vivo); type: organism-based; parameters: dose 25 mg/kg; conditions: mouse; method in brief: as §1
[5] = species on record: Mus musculus; assay: In vitro inhibitory activity against L1210 leukemia cell line; type: functional; conditions: read-out: ID50 (the source's name)
Method in brief: (§2)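 Exponentially growing cells exposed 3 days to drug at final 10^-9 to 10^-4 M. L1210: RPMI 1640 + 10% FCS, seeded 1.5 × 10^5 cells/mL in flasks. MCF7: DMEM + 10% FCS, 10^5 cells/well in 6-well plates. Growth and viability by trypan blue counting; ID50 = concentration inhibiting growth by 50% of control.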

[6] = species on record: Homo sapiens; assay: In vitro inhibitory activity against MCF-7 mammary cell line; type: functional; conditions: MCF7, read-out: ID50 (the source's name); method in brief: as §2
[7] = species on record: Mus musculus; assay: In vitro cytotoxicity against L1210 leukemia cell line; type: functional; conditions: read-out: LD50 (the source's name)
Method in brief: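 L1210 mouse lymphocytic leukemia cells in RPMI 1640 with 10% (v/v) foetal calf serum, in exponential growth, seeded at 1.5 × 10^5 cells/mL in flasks; drug added at final 10^-9 to 10^-4 M for 3 days. Growth and viability counted by trypan blue staining; ID50 is the concentration inhibiting cell growth by 50% of control.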

[8] = Therapeutic effect against P388 leukemia in mice on days 1, 5 and 9 after administration of 1.6 mg/kg dose expressed as median survival time of treated and control mice (in vivo); type: organism-based; parameters: dose 1.6 mg/kg; conditions: mouse; method in brief: as §1

SMILES | ΔTm [1] | IC50 [5] | IC50 [6] | CC50 [7] | also measured
NCCCC(NC(=O)[C@@H](Cc1c[nH]cn1)NC(=O)CNc1ccc(O)c2c1C(=O)c1c(O)ccc(O)c1C2=O)C(=O)O (stereo partly drawn) | 11.3 °C | – | – | – | –
NCC(=O)NCC(=O)N[C@@H](Cc1c[nH]cn1)C(=O)NCCNc1ccc(NCCNC(=O)[C@H](Cc2c[nH]cn2)NC(=O)CNC(=O)CN)c2c1C(=O)c1c(O)ccc(O)c1C2=O [listing 1 of 2 here] | – | – | – | – | T/C [2]: 150; T/C [3]: 140; T/C [4]: 230
NCC(=O)NCC(=O)N[C@@H](Cc1c[nH]cn1)C(=O)NCCNc1ccc(NCCNC(=O)[C@H](Cc2c[nH]cn2)NC(=O)CNC(=O)CN)c2c1C(=O)c1c(O)ccc(O)c1C2=O [listing 2 of 2 here] | – | 50 nM | 800 nM | 70 nM | –
NCC(=O)NCC(=O)N[C@@H](Cc1c[nH]cn1)C(=O)NCCNc1ccc(NCCNC(=O)[C@@H](Cc2c[nH]cn2)NC(=O)CNC(=O)CN)c2c1C(=O)c1c(O)ccc(O)c1C2=O | 17.1 °C | – | – | – | –
O=C1c2c(O)ccc(O)c2C(=O)c2c(NCCNCCO)ccc(NCCNCCO)c21 [MITOXANTRONE] | 15.9 °C | 7 nM | 270 nM | 7 nM | T/C [8]: 190

Source: ChEMBL document CHEMBL1126952, “Synthesis and antitumor properties of an anthraquinone bisubstituted by the copper chelating peptide Gly-Gly-L-His” (J Med Chem, 1993)
